Measured values of several laboratories.
Compare with care: the assays were run in different laboratories.
Target: SRSF protein kinase 3 (SRPK3, Homo sapiens, UniProt Q9UPE1)

SMILES | assay | setting | quantity | result
CC(C)S(=O)(=O)c1ccc2nccc(Nc3ccc4sc(C5CCCC5)nc4c3)c2c1 | enzyme activity, inhibitor | 1 µM | activity vs control | 110%
Cc1ccc(NC(=O)c2ccnc(C(F)(F)F)c2)cc1-c1cc(OCCO)nc(N2CCOCC2)c1 | binding | 1 µM | remaining binding | 93%
C=CC(=O)N1CCC[C@@H](n2nc(-c3ccc(Oc4ccccc4)cc3)c3c(N)ncnc32)C1 | enzyme activity, inhibitor | 1 µM | inhibition | 16%
N#Cc1ccc(NC(=O)Nc2ccccc2)cc1 | cell-free assay, competition with immobilised ligand | 25 µM | inhibition | 90.3%
C#Cc1cnc(Nc2ccnc(CO)c2)nc1Nc1ccccc1S(C)(=O)=NC#N (centres unmarked) | cell-free assay | 1 µM | remaining signal | 47%
CN1CCN(C(=O)c2ccc(NC(=O)Nc3ccc(N(C)c4ccnc(Nc5ccc(CS(C)(=O)=O)cc5)n4)cc3)cc2)CC1 | binding | 1 µM | remaining binding | 7.7%
CCCCC(=O)Nc1ccc(-c2ccc3ncn(CCC)c(=O)c3c2)cn1 | binding, competition with immobilised ligand | 0.5 µM | remaining binding | 92%
CC#CC(=O)N1CCC[C@H]1c1nc(-c2ccc(C(=O)Nc3ccccn3)cc2)c2c(N)nccn12 | enzyme activity, inhibitor | 1 µM | inhibition | 0%
